# According to PubChem BioAssay AID504383 (The Scripps Research Institute Molecular Screening Center, 2011):
# Among all 2,500 compounds or so, about 1,200 (48%) were called active. The set was probably picked from earlier hits. The list shows a part of the results. A number with no mark means an inactive call.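 How the source made its calls: active means mean activation above the low control average plus 3 SD, as set in the primary screen (cut at about 12% in these data); inactive means the rest.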
# Molecular target: Troponin I, cardiac muscle (Homo sapiens) + Troponin T, cardiac muscle (Homo sapiens) + Troponin C, slow skeletal and cardiac muscles (Homo sapiens) (UniProt P19429+P45379+P63316)
# Assay: cardiac RTF calcium sensitivity activators, confirmation, biochemical, IANBD-TnC fluorescence, triplicate (AID 504383);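 further: 0% = DMSO at 0.472 mM calcium and 100% = DMSO at 2.9 mM calcium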
# Settings: IANBD-labeled cardiac RTF, Ca2+ sensitivity fluorescence; at 7.2 µM; hits give high values; scaled from EC20 to saturating calcium; tested at EC20 calcium, 0.472 mM
# How it was run: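 Assay system: labelled regulated thin filaments / Timing: 15 min at 25 °C / Detection: fluorescence intensity of labelled filaments / Measure: fluorescence gain scaled between EC20 and EC100 calcium controls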
row,SMILES,activation
1,O=C(COc1ccccc1Cl)N1CCN(c2ccccn2)CC1,10.9%
2,CCOc1ccc(CCNC(=O)C2CCCN(S(=O)(=O)N3CCOCC3)C2)cc1OCC (configuration not stated),15.7% (active)
3,O=C(O)c1ccc(NC(=S)NC(=O)c2ccc(-c3ccccc3)cc2)cc1,78.4% (active)
4,COc1ccc(CNCc2cccc(Cl)c2)cc1,4.73%
5,COC(=O)c1ccc(NC(=O)c2cccc(OC)c2)cc1,14.2% (active)
6,Cc1ccc(NC(=O)CN(C)C(=O)COC(=O)COc2ccc(C#N)cc2)cc1,3.65%
7,O=C(O)c1ccccc1C1=Nc2ccc(O)cc2Oc2cc(O)ccc21,5.85%
8,Cc1cc(C)c(NC(=S)N(C)C)c(C)c1,42.1% (active)
9,CCOc1c2ccc(C(=O)NCCc3cccs3)cc2nn1CC,9.3%
10,Cc1noc(/C=C/c2ccc(-c3ccccc3Cl)o2)c1[N+](=O)[O-],-1.31%
11,C=CCOc1ccn(C)c(=O)n1,12.1% (active)
12,Cc1ccc(CCC(=O)Nc2cc(Cl)ccc2Cl)o1,7.16%
13,O=C(NC(=S)NCCN1CCOCC1)c1ccc(F)cc1,72.6% (active)
14,CC1=NN(C(=O)c2ccc(Cn3ccc([N+](=O)[O-])n3)cc2)C(O)(C(F)(F)F)C1 (configuration not stated),18.8% (active)
15,Cc1ccccc1-n1c(SCc2c(C)noc2C)nnc1-c1cccnc1,13.8% (active)
16,COc1cc(OC)c(C2N(c3ccc(Cl)c(Cl)c3)C(=O)C3CCCN32)cc1OC (configuration not stated),-2.98%
17,C=CCn1c(C)cc(-c2csc(N)n2)c1C,9.08%
18,CCOC(=O)c1cn(-c2ccc(F)c(F)c2F)c2c(F)c(F)c(F)cc2c1=O,10.3%
19,CC1(C)CC(=O)C(C=Nc2cc(C(=O)c3ccccc3)ccc2N)=C(O)C1,32% (active)
20,Cc1cc(Cn2nc(C(=O)NCC3CC3)cc2-c2ccccc2)on1,6.6%
21,C#CCN1c2ccccc2Sc2cccnc21,13.6% (active)
22,COc1ccc(-c2noc(CCC(=O)NCCc3ccccc3)n2)cc1,10.9%
23,COc1ccc(CN2CCC(C(=O)N3CCN(c4ccccc4F)CC3)CC2)cc1OC,8.86%
24,O=C(CCN1C(=O)/C(=C/c2cccs2)SC1=S)NNC(=O)c1cccc(O)c1,7.19%

row,SMILES,activation
1,C/C(=N/Nc1ccnc2cc(Cl)ccc12)c1ccc(N)cc1,18.9% (active)
2,Cc1ccccc1S(=O)(=O)Cc1ccc(C(=O)NCCN(C)Cc2ccccc2)o1,28.6% (active)
3,Cc1ccc(C2NC(=O)c3c(sc4c3CCN(C)C4)N2)o1 (configuration not stated),12.6% (active)
4,COc1cc(SC)ccc1C(=O)Nc1nc2ccccc2[nH]1,9.59%
5,C[C@@H](C(=O)N1CCNCC1)n1cc(CCCN=C(N)N)nn1,107% (active)
6,N#CC1=C(N)SC(N)=C(C#N)C1c1cccc(O)c1,6.27%
7,COC(=O)C1C2CC3c4[nH]c5cc(OC)ccc5c4CCN3CC2CC(OC(=O)CC(C)=O)C1OC (configuration not stated),7.14%
8,CC(=O)N1CCN(S(=O)(=O)c2cccc(C(=O)NNC(=O)c3ccc(Br)cc3)c2)CC1,7.22%
9,Cc1ccc(/C=C/C(=O)N2CCN(S(=O)(=O)c3ccc(C)c(C)c3)CC2)o1,17.9% (active)
10,Cc1ccc(N2CN(Cc3cccnc3)CNC2=S)cc1,13.6% (active)
11,CCc1ccc(C(=O)Nc2cccnc2Oc2ccc(Cl)cc2)cc1,22% (active)
12,O=C(O)c1cc(NCc2ccc(F)cc2)ccc1N1CCOCC1,91.3% (active)
13,CCN(CC(=O)N1CCCC1)S(=O)(=O)c1ccc(OC)cc1,262% (active)
14,Cc1ccccc1NS(=O)(=O)c1ccc(OCC(=O)N2CCCCC2)cc1,6.33%
15,O=C(c1ccc(Cn2cc([N+](=O)[O-])cn2)o1)N1N=C(C(F)F)CC1(O)C(F)F (configuration not stated),14.1% (active)
16,Nc1cnccc1C(=O)O,26% (active)
17,CN1/C(=C\C=C2\N=C(c3ccc(F)cc3)OC2=O)C(C)(C)c2ccccc21,13.9% (active)
18,COc1cccc(OC)c1C(=O)NNC(=O)c1ccccc1-n1cccc1,-0.16%
19,N#C/C(=C\c1ccc(N2CCOCC2)o1)C(=O)NCC1CCCO1 (configuration not stated),-0.28%
20,O=C(CSCc1ccco1)NC1CCCC1,13.6% (active)
21,COC(=O)c1ccc(S(=O)(=O)N(CCO)Cc2ccccc2)n1C,6.61%
22,C#CCOCCOCCOCCNc1nc(N2CCN(C(=O)Cn3cc(CCCCN)nn3)CC2)nc(N2CCN(C(=O)Cn3cc(CC(C)O)nn3)CC2)n1 (configuration not stated),5.79%
23,CC1(C)CC(=O)C(C=Nc2ccc(C(=O)c3ccccc3)cc2N=CC2=C(O)CC(C)(C)CC2=O)=C(O)C1,5.75%
